KCNK9 inh: KCNK9 potassium channel inhibitors, primary screen, HEK293 cells, thallium flux. Potassium channel subfamily K member 9 (Homo sapiens), Q9NPC2. FluxOR thallium flux fluorescence; active compounds read low. B-score at 10 µM. hit rate 1.2% among 310,000;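 active = ratio B-score over 3 SD below the library mean, with starting fluorescence within 5 SD of its mean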;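 also: negative B-score means less thallium flux so channel inhibition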
KCNK3 inh: human KCNK3 channel inhibitors, primary screen, CHO cells, FluxOR thallium flux, B-score; B-score at 10 µM; hit rate 0.84% among 340,000; FluxOR fluorescence; active compounds read low; Potassium channel subfamily K member 3 (Homo sapiens), O14649;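 active = B-score under library mean minus 4 SD, starting fluorescence ratio at most library mean plus 5 SD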;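 also: more negative B-score means stronger inhibition of thallium flux through KCNK3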
Target sequence (O14649 whole entry, looked up): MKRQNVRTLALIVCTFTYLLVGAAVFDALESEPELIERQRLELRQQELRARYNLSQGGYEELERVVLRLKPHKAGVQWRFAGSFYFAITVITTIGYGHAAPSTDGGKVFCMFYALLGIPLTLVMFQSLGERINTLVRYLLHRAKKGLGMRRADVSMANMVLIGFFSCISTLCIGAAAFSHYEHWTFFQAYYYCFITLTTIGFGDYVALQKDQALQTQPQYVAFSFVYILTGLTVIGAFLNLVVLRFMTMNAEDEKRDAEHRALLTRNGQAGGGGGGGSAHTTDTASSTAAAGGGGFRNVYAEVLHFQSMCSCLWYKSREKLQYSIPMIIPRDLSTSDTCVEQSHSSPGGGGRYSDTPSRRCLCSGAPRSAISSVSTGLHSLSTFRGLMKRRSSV
KCNQ1 act: potentiators or activators of KCNQ1 channel, primary screen, cell-based, thallium flux, high-throughput; Potassium voltage-gated channel subfamily KQT member 1 (Homo sapiens), P51787; CHO-K1 KCNQ1, thallium flux FluxOR fluorescence; active compounds read high; B-score at 10 µM; hit rate 0.35% among 310,000; AID 2648, 2010;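 active = fluorescence ratio B-score, a plate-corrected score, at least three library SD, with initial intensity B-score within 5 SD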
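assay system = CHO-K1 cells stably expressing KCNQ1 | medium = assay buffer, equal DMSO in all wells | timing = 37 °C overnight plating, 90-min dark dye load, 20-min compound pretreatment | measured by = kinetic FluxOR thallium fluorescence, 10-s 1-Hz baseline, 110-s post-stimulus read | measure = fluorescence change relative to baseline, converted to B score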
KCNQ1 block: inhibitors of human KCNQ1 channel, primary screen, cell-based, thallium flux, high-throughput; Potassium voltage-gated channel subfamily KQT member 1 (Homo sapiens), P51787; CHO-K1 KCNQ1, FluxOR thallium flux fluorescence; active compounds read high; B-score at 10 µM; hit rate 1.3% among 310,000; AID 2642, 2010;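 active = compounds whose thallium flux B-score, printed positive for inhibition, exceeds three library SD while starting fluorescence stays within three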;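 also: channel opened by potassium depolarization with thallium stimulus after 20 min compound exposure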
hERG rescue: hERG rescue from dofetilide block, primary screen, cell-based, CHO-hERG, FluxOR thallium flux, dofetilide IC70; Voltage-gated inwardly rectifying potassium channel KCNH2 (Homo sapiens), Q12809; hit rate 0.51% among 310,000; dofetilide IC70 present; AID 1511, 2009; activation (rescue from dofetilide block), less the hit threshold, % at 10 µM;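 active = activation above the mean of controls blocked by dofetilide plus 5 SD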;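 also: thallium influx through hERG after potassium depolarization seen as dye fluorescence rise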
KCNK9 block conf: KCNK9 potassium channel inhibitors, confirmation, HEK293 cells, thallium flux, duplicate; shares compounds with KCNK9 inh; FluxOR thallium flux fluorescence; inhibition, % at 10 µM; hit rate 43% among 4,900; AID 492992, 2010;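 active = thallium signal inhibited by more than 5 SD of the compound-free buffer control wells, on both duplicate plates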;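 also: 0% = assay buffer control wells without compound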
Kir2-1 spec: mouse Kir2.1 channel inhibition, confirmation, selectivity assay for KCNK9 modulator project, cell-based, HEK293, thallium flux | shares compounds with KCNK9 inh | Kir2.1 cells, FluxOR thallium flux fluorescence | inhibition, % at 10 µM | hit rate 4% among 4,900 | AID 492993, 2010;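 active = thallium signal drop more than 5 SD beyond the mean of the no-compound control wells, seen in both duplicate plates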;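 also: signal is fluorescence rise after thallium addition divided by baseline fluorescence; plate controls were assay buffer only for no effect and full block by chlorpromazine control for full effect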
KCNK9 uninduced: thallium flux in non-induced HEK293 cells, confirmation, counter-screen for KCNK9 inhibitor project, cell-based, second counter screen, non-induced KCNK9-HEK293; FluxOR thallium flux; hit rate 40% among 4,900; inhibition, % at 10 µM; shares compounds with KCNK9 inh;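 active = thallium signal drop beyond 5 SD of the untreated control mean, on both duplicate plates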;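 also: plate controls were buffer only IC0 wells for no effect and SID17386958 at its maximal inhibitory level for full effect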
* marks the source's active call; other numbers are inactive results; i = inactive; x = no result shown. Only some compounds are listed: those with a hit (about 3.1% of all), similar ones and a draw of the others.

SMILES | KCNK9 inh | KCNK3 inh | KCNQ1 act | KCNQ1 block | hERG rescue | KCNK9 block conf | Kir2-1 spec | KCNK9 uninduced
CC(C)c1ccc(/C=C2\Oc3c(ccc(O)c3CN3CCN(C)CC3)C2=O)cc1 | i | i | i | i | -21 | x | x | x
CCN(CC)P(=O)(c1ccccc1)c1c(C)nc2ccccn12 (centres undefined) | i | i | i | i | -5 | x | x | x
CCOCCSc1n[nH]c(=O)n1CCc1ccccc1 | i | i | i | i | -3 | x | x | x
Cc1ccc(Cl)c(OCCN2CCc3ccccc3C2)c1 | i | i | i | i | -2 | i | i | i
Cc1cccc(/C=C/C(=O)c2cc(Br)ccc(=O)c2O)c1 | i | i | 25* | i | -2 | i | i | i
Cc1ccc(SC2=C(N(C)C)C(=O)c3ccccc3C2=O)cc1 | x | i | x | x | x | x | x | x
Cc1c(C)c2ccc(OCC(=O)NC(Cc3ccc(Cl)cc3)C(=O)O)cc2oc1=O (centres undefined) | i | i | i | i | -4 | x | x | x
Cc1cc(C)cc(C(=O)N2CCCCCC2)c1 | i | i | i | i | -18 | x | x | x
Cc1cc(C)c(S(=O)(=O)c2ccc(C(C)(C)C)cc2)c(Cl)n1 | i | i | i | i | -1 | i | i | i
CCCCCCCCC[n+]1cccc2c3ccccc3ccc21 | -17* | i | i | i | -32 | 70%* | 90%* | 30%*
CCc1nnc(NS(=O)(=O)c2ccc(NCc3cc(Br)ccc3O)cc2)s1 | i | i | i | i | -16 | i | i | i
CCOc1cccc(-c2c(C(=O)N/N=C/c3c(F)cccc3Cl)nnn2-c2nonc2N)c1 | -9.4* | i | i | i | -10 | i | i | i
COc1cccc(-c2nnn(CC(=O)N3CCC(C)CC3)n2)c1 | i | i | i | i | -6 | x | x | x
Cc1nc(CC(=O)Nc2nccs2)cs1 | i | i | i | i | -4 | x | x | x
CCC(NC(=S)NC1CCCCC1)c1ccc(C)cc1 (centres undefined) | i | i | i | i | -2 | x | x | x
COc1ccc(-c2csc(NC(=O)c3ccc(C(C)(C)C)cc3)c2C(=O)O)cc1 | i | i | i | i | -14 | i | i | i
O=C(NNC(=S)NC(=O)c1ccccc1)c1cccc([N+](=O)[O-])c1 | i | i | i | i | -11 | x | x | x
O=C(NCCN1CCOCC1)c1cc(-c2ccc(Br)cc2)on1 | -12* | i | i | i | -10 | i | i | i
Cc1cccc(-c2nc(CSCC(=O)NCc3cccs3)c(C)o2)c1 | i | i | i | i | -15 | i | i | i
COc1ccccc1NC(=O)/C(=C/c1cccc([N+](=O)[O-])c1)c1ccccc1 | -8.6* | i | i | 6* | -10 | 54%* | i | 38%*
O=C(CN1CCN(c2ccccc2)CC1)Nc1c(C(=O)C2CC2)oc2ccccc12 | -11* | i | i | i | -5 | 32%* | i | i
O=C(NCCc1ccccc1)c1oc2ccccc2c1COc1ccccc1 | i | i | i | 6* | -14 | i | i | i
